Columns and labels:
[1] = biological target: Glutamate receptor ionotropic kainate 2 (Homo sapiens) (UniProt Q13002); test: Antagonist activity at human recombinant GluR6 expressed in HEK cells coexpressing aequorine assessed as inhibition of glutamate-induced Ca2+ influx at 10 uM by luminescence reporter assay relative to control; conditions: HEK293
[2] = biological target: Glutamate receptor ionotropic kainate 1 (Homo sapiens) (UniProt P39086); test: Antagonist activity at human recombinant GluR5 expressed in HEK cells coexpressing aequorine assessed as inhibition of glutamate-induced Ca2+ influx at 10 uM by luminescence reporter assay relative to control; conditions: HEK293
[3] = Cytotoxicity against monkey COS7 cells at 0.1 to 10 uM after 24 hrs by MTT assay; conditions: chlorocebus aethiops, cos-7, 24 h
[4] = tested on: N2a; test: Cytotoxicity against mouse N2A cells at 100 uM after 24 hrs by MTT assay; assay type: cell-based
Method in brief: (§1)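 Cell viability was measured by MTT in N2A neuroblastoma and COS7 monkey kidney cells after 24 h compound incubation. Formazan was released with lysis buffer and absorbance was read at 590 nm.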

[5] = tested on: N2a; test: Cytotoxicity against mouse N2A cells at 0.1 to 10 uM after 24 hrs by MTT assay; assay type: cell-based
Method in brief: as §1

[6] = Cytotoxicity against monkey COS7 cells at 100 uM after 24 hrs by MTT assay; conditions: chlorocebus aethiops, cos-7, 24 h
[7] = biological target: Glutamate receptor ionotropic kainate 1 (Homo sapiens) (UniProt P39086); test: Antagonist activity at human recombinant GluR5 expressed in HEK cells coexpressing aequorine assessed as inhibition of glutamate-induced Ca2+ influx at 100 uM by luminescence reporter assay relative to control; conditions: HEK293
[8] = biological target: Glutamate receptor ionotropic kainate 2 (Homo sapiens) (UniProt Q13002); test: Antagonist activity at human recombinant GluR6 expressed in HEK cells coexpressing aequorine assessed as inhibition of glutamate-induced Ca2+ influx at 100 uM by luminescence reporter assay relative to control; conditions: HEK293

Sequence of Glutamate receptor ionotropic kainate 2 (Homo sapiens) (Q13002 whole entry, looked up): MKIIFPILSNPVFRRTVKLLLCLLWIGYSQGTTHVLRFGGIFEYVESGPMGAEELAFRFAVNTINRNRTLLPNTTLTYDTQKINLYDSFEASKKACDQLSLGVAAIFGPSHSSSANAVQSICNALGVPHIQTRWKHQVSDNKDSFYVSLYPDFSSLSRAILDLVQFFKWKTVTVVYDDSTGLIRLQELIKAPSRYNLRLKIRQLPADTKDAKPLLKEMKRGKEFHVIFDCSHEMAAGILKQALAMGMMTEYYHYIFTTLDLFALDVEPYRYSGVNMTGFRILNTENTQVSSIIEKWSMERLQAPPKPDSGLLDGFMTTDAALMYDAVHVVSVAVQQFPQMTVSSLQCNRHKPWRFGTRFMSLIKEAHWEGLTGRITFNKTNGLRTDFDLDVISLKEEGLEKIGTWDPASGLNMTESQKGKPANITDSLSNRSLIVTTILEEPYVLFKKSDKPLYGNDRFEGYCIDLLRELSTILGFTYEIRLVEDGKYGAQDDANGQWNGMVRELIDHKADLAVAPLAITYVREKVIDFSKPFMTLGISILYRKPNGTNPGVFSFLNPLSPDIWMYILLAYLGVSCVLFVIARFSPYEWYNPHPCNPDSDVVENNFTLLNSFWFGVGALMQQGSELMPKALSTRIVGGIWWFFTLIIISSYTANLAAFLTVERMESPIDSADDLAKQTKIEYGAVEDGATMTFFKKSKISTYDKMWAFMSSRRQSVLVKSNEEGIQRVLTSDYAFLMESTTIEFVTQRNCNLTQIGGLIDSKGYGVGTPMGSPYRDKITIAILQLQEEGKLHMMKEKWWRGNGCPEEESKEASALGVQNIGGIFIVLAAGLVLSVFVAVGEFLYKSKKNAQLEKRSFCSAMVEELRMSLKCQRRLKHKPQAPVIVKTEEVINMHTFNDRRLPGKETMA
Sequence of Glutamate receptor ionotropic kainate 1 (Homo sapiens) (P39086 whole entry, looked up): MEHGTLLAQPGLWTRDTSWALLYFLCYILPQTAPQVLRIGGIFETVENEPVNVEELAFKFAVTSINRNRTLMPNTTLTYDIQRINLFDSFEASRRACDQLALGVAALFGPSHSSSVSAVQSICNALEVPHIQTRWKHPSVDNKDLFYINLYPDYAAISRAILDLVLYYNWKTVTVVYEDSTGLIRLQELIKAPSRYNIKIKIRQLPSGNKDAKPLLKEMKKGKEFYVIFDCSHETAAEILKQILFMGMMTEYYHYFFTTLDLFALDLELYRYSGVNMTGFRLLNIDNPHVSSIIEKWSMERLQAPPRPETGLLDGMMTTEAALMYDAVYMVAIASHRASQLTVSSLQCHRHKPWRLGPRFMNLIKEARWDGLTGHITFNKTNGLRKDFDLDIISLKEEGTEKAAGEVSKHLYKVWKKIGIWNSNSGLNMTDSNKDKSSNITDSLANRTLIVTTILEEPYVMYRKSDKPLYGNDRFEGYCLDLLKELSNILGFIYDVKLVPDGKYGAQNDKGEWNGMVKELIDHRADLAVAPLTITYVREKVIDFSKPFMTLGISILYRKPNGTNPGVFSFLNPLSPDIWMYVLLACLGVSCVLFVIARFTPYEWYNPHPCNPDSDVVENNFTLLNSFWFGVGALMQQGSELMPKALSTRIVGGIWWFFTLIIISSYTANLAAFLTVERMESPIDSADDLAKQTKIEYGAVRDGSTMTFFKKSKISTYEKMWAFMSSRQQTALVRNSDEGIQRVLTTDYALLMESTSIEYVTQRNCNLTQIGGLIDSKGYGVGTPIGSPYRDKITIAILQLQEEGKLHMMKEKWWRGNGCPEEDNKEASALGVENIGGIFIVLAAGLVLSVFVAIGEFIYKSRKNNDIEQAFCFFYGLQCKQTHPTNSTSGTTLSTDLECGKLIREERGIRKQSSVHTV

| inhibition [1] [%] | inhibition [2] [%] | Compound | also measured |
| --- | --- | --- | --- |
|  | 0 | CCOC(=O)c1c(N=C=S)sc(-c2ccccc2)c1C | Activity [3]: Non-toxic; Activity [4]: Toxic; Activity [5]: Non-toxic; Activity [6]: Toxic |
| 4 | 8 | CCSc1nc2sc3c(c2c(=O)[nH]1)CCCC3 |  |
| 0 | 17 | Oc1nc(S)nc2sc3c(c12)CCCC3 |  |
| 12 | 0.1 | CCNC(=O)Nc1sc2c(c1C(N)=O)CCCC2 |  |
| 9 | 14 | CCOC(=O)c1c(NC(=O)CN2CCOCC2)sc(-c2ccccc2)c1C |  |
| 18 | 1 | CCOC(=O)Nc1cc(C)c(-c2ccccc2)s1 |  |
| 0 | 1 | CCSc1nc2sc(-c3ccccc3)c(C)c2c(=O)[nH]1 |  |
|  | 10 | CCOC(=O)c1c(N)sc(-c2ccccc2Cl)c1C |  |
|  | 1 | CCOC(=O)c1c(N)sc(-c2ccc(OC)cc2)c1C |  |
| 9.5 | 11.8 | CCn1c(=O)[nH]c2sc(-c3ccccc3)c(C)c2c1=O |  |
| 17 | 14 | CCOC(=O)Nc1sc2c(c1C(N)=O)CCCC2 |  |
| -2 | 10 | Cc1c(-c2ccccc2)sc2[nH]c(=S)[nH]c(=O)c12 |  |
|  | 12 | CCOC(=O)c1c(N)sc(-c2ccccc2)c1C | Activity [3]: Non-toxic; Activity [4]: Toxic; Activity [5]: Non-toxic; Activity [6]: Toxic |
|  | 13 | CCOC(=O)c1c(N)sc(-c2ccccc2)c1-c1ccccc1 | Activity [3]: Non-toxic; Activity [4]: Toxic; Activity [5]: Non-toxic |
| 4 | 9 | CCNC(=O)c1c(N)sc(-c2ccccc2)c1C |  |
| 11 | 7 | CCOC(=O)c1c(N)sc2c1CCCC2 |  |
|  | 5 | CCCOC(=O)c1c(N)sc(-c2ccccc2)c1C | Activity [3]: Non-toxic; Activity [4]: Toxic; Activity [5]: Non-toxic; Activity [6]: Toxic |
|  | 4 | CCOC(=O)c1c(N=NN2CCOCC2)sc(-c2ccccc2)c1C |  |
|  | 0 | CCOC(=O)c1c(Cl)sc(-c2ccccc2)c1C |  |
| 5 | -3 | CCOC(=O)c1c(NC(=O)c2ccccc2)sc(-c2ccccc2)c1C |  |
| 13 | 4 | NC(=O)c1c(N)sc2c1CCCC2 |  |
| 19 | 4.5 | CCOC(=O)c1c(NC)sc(-c2ccccc2)c1C |  |
|  | 0 | CCOC(=O)c1c(N)sc(-c2ccc(F)cc2)c1C |  |
| 7.1 | 6 | CCn1c(=O)[nH]c2sc3c(c2c1=O)CCCC3 |  |

Continued, compound first:

| Compound | inhibition [1] [%] | inhibition [2] [%] | also measured |
| --- | --- | --- | --- |
| CCNC(=O)Nc1sc(-c2ccccc2)c(C)c1C(N)=O | 17 | 5.8 |  |
| CCOC(=O)c1c(NC(C)=O)sc(-c2ccccc2)c1C | 4 | 3 |  |
| COC(=O)c1c(N)sc(-c2ccccc2)c1C |  |  | Activity [3]: Non-toxic; Activity [5]: Non-toxic; Activity [6]: Non-toxic |
| CCOC(=O)C(=O)Nc1sc(-c2ccccc2)c(C)c1C(=O)OCC | 10 | 4 |  |
| CCOC(=O)c1c(NC(=O)CNCc2ccccc2)sc(-c2ccccc2)c1C | 4 | 25 |  |
| CCNC(=O)Nc1sc(-c2ccccc2)c(C)c1C(=O)OCC | 9 | 0.5 |  |
| Cc1c(-c2ccccc2)sc(N)c1C(N)=O |  |  | inhibition [7]: 2%; inhibition [8]: 3% |
| CCOC(=O)Nc1sc(-c2ccccc2)c(C)c1C(=O)O | 7 | 12 |  |
| CCOC(=O)Nc1sc(-c2ccccc2)c(C)c1C(N)=O | 12 | 19 |  |
| Cc1c(-c2ccccc2)sc(N)c1C(=O)O | 44 |  | inhibition [7]: 20% |
| Cc1c(-c2ccccc2)sc(N)c1C(=O)c1ccccc1 |  | 17 |  |
| CCOC(=O)c1c(NC(=O)C(F)(F)F)sc(-c2ccccc2)c1C | 20 | 18 |  |
| CCOC(=O)c1c(-n2cccc2)sc(-c2ccccc2)c1C | 2 | -1 |  |
| CCOC(=O)c1cc(-c2ccccc2)sc1N | -1 |  | inhibition [7]: 25% |
| CCNC(=S)Nc1sc(-c2ccccc2)c(C)c1C(=O)OCC | -6.5 | 7 |  |
| Cc1c(-c2ccccc2)sc(N)c1C(=O)OC(C)(C)C |  | 4 |  |
| Cc1c(-c2ccccc2)sc(N)c1C#N |  | 17 |  |
| CCOC(=O)c1c(N=NC#N)sc(-c2ccccc2)c1C |  | 7 |  |
| CCOC(=O)c1c(N=NN(C)C)sc(-c2ccccc2)c1C |  | 10 |  |

From ChEMBL document CHEMBL1154608, “Substituted 2-aminothiopen-derivatives: a potential new class of GluR6-antagonists” (Eur J Med Chem, 2010)
